Measured values taken from the RNAGym collection of RNA variant scans (doi:10.1126/science.aae0568).
Fewer inactive variants are shown than the library holds.

B1: tRNA (parent)
chain: GUUCCGUUGGCGUAAUGGUAACGCGUCUCCCUCCUAAGGAGAAGACUGCGGGUUCGAGUCCCGUACGGAACG

Variants of: B1
Assay: yeast fitness relative to wild type (ratio to wild type); higher = fitter; tRNA-Arg(CCU), competitive growth, 37 C, YPD
In short: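 A pool of Saccharomyces cerevisiae strains, each with a tRNA-Arg(CCU) gene variant at the native genomic locus, was competed in YPD at 37°C for 24 hours across six parallel replicates. The variants had been chemically synthesised at a 3% per-site mutation rate over 69 sites, and gene amplicons before and after competition were read by 100-nucleotide paired-end sequencing. Darwinian fitness relative to wild type rested on changes in genotype frequencies. Genotypes required ≥ 100 starting reads, and estimates < 0.5 were set to 0.5.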

Row | Variant | yeast fitness
1 | U2C C4A G17A C60G | ≤ 0.5
2 | U2A U7A A15U G56A | ≤ 0.5
3 | U2C A21U U54G | ≤ 0.5
4 | U2C C4U C33A G41C C60U A65U A69U | ≤ 0.5
5 | U2A G6A | 0.775
6 | U2A G41C G50C | ≤ 0.5
7 | U2A G9C U16G U32G G52A G63C | ≤ 0.5
8 | U2A G67U | 0.824
9 | U2C A14C U19A | 0.595
10 | U2A C24G A37C C66U | ≤ 0.5
11 | U2C A57U G67C | 0.562
12 | U2A U8C A15G | 0.667
13 | U2A G9C U35A A36G | ≤ 0.5
14 | U2C C11A C22G G41A A43C G51C | ≤ 0.5
15 | U2C A40C G52C G67A | 0.56
16 | U2C C29A C31A A40U C49U | 0.554
17 | U2A C31G A65G | 0.642
18 | U2A U19G A65U | 0.644
19 | U2A U16G C66A | 0.625
20 | U2A G9A U13A C24A | ≤ 0.5
21 | U2C A20U C62U | 0.571
22 | U2A U3G A36U | ≤ 0.5
23 | U2C C11U G12A A15G | ≤ 0.5
24 | U2C C31A A70U | 0.76

Row | Variant | yeast fitness
25 | U2C C11U G68A | 0.544
26 | U2C C27U A43G G56A | ≤ 0.5
27 | U2A G23C C31U | ≤ 0.5
28 | U2A U8C | 1.01
29 | U2A U8A | 0.811
30 | U2A G50C C55G C62G | ≤ 0.5
31 | U2C A57U C62U | 0.549
32 | U2C C11U U59A | 0.586
33 | U2A G6C U7C A15U U35C G41A C60A A65U A69G | ≤ 0.5
34 | U2C C24U A57U | ≤ 0.5
35 | U2A U64C | 0.938
36 | U2A U47A A65C | ≤ 0.5
37 | U2A G9A C33A G68A | ≤ 0.5
38 | U2A U13G U28A A36U G56A C62G U64G | ≤ 0.5
39 | U2C A40C G52C | 0.528
40 | U2C A14U A15G C30U C34U G51C C55U | 0.596
41 | U2C A14U U47A C61G A70G | ≤ 0.5
42 | U2A G9A G23A C29G | ≤ 0.5
43 | U2A U3G C11A G12A U16C C22G C62U | ≤ 0.5
44 | U2A C34U G48A C60U | 0.602
45 | U2C C34G U59A | ≤ 0.5
46 | U2A G10A G17C U35C C55G | ≤ 0.5
47 | U2C C29A C34G A43U G52A | 0.682
48 | U2A U3C G6A U26C G56A | ≤ 0.5

Row | Variant | yeast fitness
49 | U2C A57G C66G | ≤ 0.5
50 | U2C A43G A57C A65U | ≤ 0.5
51 | U2C A14G U47G | 0.593
52 | U2A U3A U16C C24U A69U | ≤ 0.5
53 | U2A C34G A36G A43U | ≤ 0.5
54 | U2C A15C C24A G41C G68A | ≤ 0.5
55 | U2C C4U A37C G48A C60G A65U | ≤ 0.5
56 | U2A C33G A42C G63A | ≤ 0.5
57 | U2A U28C G39A G68A | ≤ 0.5
58 | U2C C27A C60G | ≤ 0.5
59 | U2C C31G G58C G67C | 0.53
60 | U2A U7C G41A A42C G50C A70G | ≤ 0.5
61 | U2A C22G C62U G63C | ≤ 0.5
62 | U2C C29A G44C C46G C62A | ≤ 0.5
63 | U2A U32A A65U A69C | ≤ 0.5
64 | U2A C29G C34A C60G | ≤ 0.5
65 | U2A U16G G18C | 0.614
66 | U2C C55A | 0.7
67 | U2C C24G C29U C62G C66A | ≤ 0.5
68 | U2C A20C G68A | 0.614
69 | U2A U16G A69C | 0.85
70 | U2A U3C C4U C61A G67C | 0.59
71 | U2A G56A | 0.898
72 | U2C A14G G18A C33U C34U G39C | ≤ 0.5

Row | Variant | yeast fitness
73 | U2A G9A A20C C24U | ≤ 0.5
74 | U2A U16C U28A G50A | ≤ 0.5
75 | U2A G25A A70U | 0.695
76 | U2A U13A U35G U64A A65C | ≤ 0.5
77 | U2A G10A U35C | ≤ 0.5
78 | U2A G9A C49A | ≤ 0.5
79 | U2A G9A A70C | 0.568
80 | U2A U28A A37C C66U | ≤ 0.5
81 | U2A G6A U16C U28A G50A | ≤ 0.5
82 | U2C A40G U54A | ≤ 0.5
83 | U2C C30G C33A | ≤ 0.5
84 | U2C | 1
85 | U2A U13G U28A A36U A45U A57G | 0.59
86 | U2C C24U C29U C30A | 0.59
87 | U2C A43G | 0.887
88 | U2A U47G C66U | ≤ 0.5
89 | U2A C46A G58A | 0.622
90 | U2C C33U C61G | ≤ 0.5
91 | U2C C22U G38C C46U | ≤ 0.5
92 | U2C C24G C46U | ≤ 0.5
93 | U2C C27U A36C | ≤ 0.5
94 | U2C C27U A36G | 0.575
95 | U2C C55A A57C G67C G68A | 0.575
96 | U2A G48A | 0.978

Row | Variant | yeast fitness
97 | U2C C11U G25U C29U G39A | ≤ 0.5
98 | U2C A42G | 0.821
99 | U2C A42U | 0.937
100 | U2C A42C | 0.914
101 | U2C C11G C22G G56A G63A | ≤ 0.5
102 | U2A U32C A57G | 0.652
103 | U2C A14U G18C C33G G52A | ≤ 0.5
104 | U2A C11U G17A U64G | ≤ 0.5
105 | U2C C4U G25C C29U G68A | ≤ 0.5
106 | U2C C31G C55G | 0.569
107 | U2A C27A C34U | ≤ 0.5
108 | U2C C46U U59C | 0.705
109 | U2A G9A A20C C24U C61G | ≤ 0.5
110 | U2A U47A | 0.851
111 | U2C A70G | 0.945
112 | U2C A20U U28A | ≤ 0.5
113 | U2C C4A C34A A43G G52C C60G A65G | ≤ 0.5
114 | U2C C24A C66U | 0.61
115 | U2C A36U A65C | ≤ 0.5
116 | U2A C24U A70C | 0.894
117 | U2A G6A U28G | ≤ 0.5
118 | U2A U7A U54A | ≤ 0.5
119 | U2C C24A | 0.574
120 | U2C C24U | 0.952

Row | Variant | yeast fitness
121 | U2A C24G A43U C46U | 0.542
122 | U2A C24U C29U C33U C34G A42U G58A | 0.56
123 | U2A U3C G18C A69U | ≤ 0.5
124 | U2C C27U A43G | 0.593
125 | U2C C33U A42G G44C | ≤ 0.5
126 | U2C A14C G39A A57U | ≤ 0.5
127 | U2C C29U G38C A43U U53G | ≤ 0.5
128 | U2C C33U A42C U64C A70G | ≤ 0.5
129 | U2A U13A A20C G44C C66U | ≤ 0.5
130 | U2C C11U A21C U26C C49U A57U | ≤ 0.5
131 | U2A C30A | 0.819
132 | U2A G38C A40C C49U | 0.527
133 | U2A G9A C11U G51C C55U A69C A70U | ≤ 0.5
134 | U2A G6C C29A U59G | 0.603
135 | U2C C29U G56A | 0.625
136 | U2C A57U C62U U64C | ≤ 0.5
137 | U2C A14G G18A U32A U59A | ≤ 0.5
138 | U2C C4A U28C G44C | 0.601
139 | U2A C49U C62U | 0.522
140 | U2C C5A | 0.845
141 | U2A C46U | 1.06
142 | U2A C46A | 1.03
143 | U2C A40C A69C | 0.633
144 | U2A U19G C29G | ≤ 0.5

Row | Variant | yeast fitness
145 | U2C C46G G63A A70U | ≤ 0.5
146 | U2C A65C | 0.86
147 | U2C C27U C46U G48A | 0.636
148 | U2A C46U A65G | 0.592
149 | U2C C5U U54C | ≤ 0.5
150 | U2A G38C G44C A69U | ≤ 0.5
151 | U2A C33U C34U G38A G51A C55A A65U | ≤ 0.5
152 | U2A U3G C34U | ≤ 0.5
153 | U2A U3C G18C C29G U54A | ≤ 0.5
154 | U2C C27U | 0.881
155 | U2C C27G | 0.748
156 | U2A U19C | 0.867
157 | U2A C55U | 0.661
158 | U2A C55A | 0.714
159 | U2A G10C C27G G39U G50C G58A | ≤ 0.5
160 | U2A U26A | 1.06
161 | U2C C29U A37G A65G | ≤ 0.5
162 | U2A U13A U35G | ≤ 0.5
163 | U2A C31A A40U U53G G56C C62G | ≤ 0.5
164 | U2A C29A | 0.625
165 | U2C C29U C66G G68A | ≤ 0.5
166 | U2C C34A | 0.77
167 | U2A C27G | 0.764
